Experimental data as given in ChEMBL document CHEMBL4038321, “Design, Synthesis, and Pharmacokinetics of a Bone-Targeting Dual-Action Prodrug for the Treatment of Osteoporosis” (J Med Chem, 2017).

How the values were obtained:
[1] = Stability in rat serum assessed as parent compound remaining at 100 uM measured after 1 hr by HPLC analysis (reference value: 93 to 97%); type: ADME, cell-free; conditions: read-out: Stability
[2] = Stability in rat plasma assessed as parent compound remaining at 100 uM measured after 2 hrs by HPLC analysis (reference value: 49 to 86%); type: ADME, cell-free; conditions: read-out: Stability
[3] = biological target: T1, cathepsin K (Homo sapiens, UniProt P43235); assay: Substrate activity at recombinant human cathepsin K expressed in Escherichia coli assessed as compound cleavage at 100 uM after 3 hrs by HPLC analysis; type: ADME; conditions: read-out: Drug degradation
T1 sequence (P43235 whole entry): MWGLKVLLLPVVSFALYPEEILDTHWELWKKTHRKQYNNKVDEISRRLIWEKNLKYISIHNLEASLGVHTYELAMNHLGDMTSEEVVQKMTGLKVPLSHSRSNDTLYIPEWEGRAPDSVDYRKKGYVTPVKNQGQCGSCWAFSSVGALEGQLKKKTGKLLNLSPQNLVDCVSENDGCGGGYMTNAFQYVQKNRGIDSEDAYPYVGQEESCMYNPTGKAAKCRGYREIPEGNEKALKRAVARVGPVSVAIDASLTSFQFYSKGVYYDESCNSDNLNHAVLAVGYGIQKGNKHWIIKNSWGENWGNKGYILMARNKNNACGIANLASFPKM
In short: (§1)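 Human procathepsin K, recombinant from E. coli, was activated for 40 min at room temperature in 50 mM NaOAc-HOAc with 200 mM NaCl, pH 4.1. Final assay had 0.2 µM enzyme in 50 mM MES pH 5.5, 2 mM EDTA, 4 mM DTT and 0.15% chondroitin sulfate. Conjugates or the standard substrate Cbz-Leu-Arg-AMC were at 100 µM. Incubation was at 37 °C with HPLC at UV 240 nm; cleavage was taken from release of 4-aminobenzyl alcohol and its DTT adduct.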

[4] = biological target: T1, cathepsin K; assay: Substrate activity at recombinant human cathepsin K expressed in Escherichia coli assessed as compound cleavage at 100 uM after 2 hrs by HPLC analysis; type: ADME; conditions: read-out: Drug degradation; in short: as §1
[5] = Stability in rat plasma assessed as parent compound remaining at 100 uM measured after 24 hrs by HPLC analysis (reference value: 49 to 86%); type: ADME, cell-free; conditions: read-out: Stability
[6] = Stability in rat serum assessed as parent compound remaining at 100 uM measured after 24 hrs by HPLC analysis (reference value: 93 to 97%); type: ADME, cell-free; conditions: read-out: Stability
[7] = Stability in rat serum assessed as parent compound remaining at 100 uM measured after 2 hrs by HPLC analysis (reference value: 93 to 97%); type: ADME, cell-free; conditions: read-out: Stability
[8] = Stability in rat serum assessed as parent compound remaining at 100 uM measured after 4 hrs by HPLC analysis (reference value: 93 to 97%); type: ADME, cell-free; conditions: read-out: Stability
[9] = biological target: T2, cathepsin K (Rattus norvegicus, UniProt O35186); assay: Substrate activity at recombinant rat cathepsin K expressed in Escherichia coli assessed as compound cleavage at 100 uM after 1 hr by HPLC analysis; type: ADME; conditions: read-out: Drug degradation
T2 sequence (O35186 whole entry): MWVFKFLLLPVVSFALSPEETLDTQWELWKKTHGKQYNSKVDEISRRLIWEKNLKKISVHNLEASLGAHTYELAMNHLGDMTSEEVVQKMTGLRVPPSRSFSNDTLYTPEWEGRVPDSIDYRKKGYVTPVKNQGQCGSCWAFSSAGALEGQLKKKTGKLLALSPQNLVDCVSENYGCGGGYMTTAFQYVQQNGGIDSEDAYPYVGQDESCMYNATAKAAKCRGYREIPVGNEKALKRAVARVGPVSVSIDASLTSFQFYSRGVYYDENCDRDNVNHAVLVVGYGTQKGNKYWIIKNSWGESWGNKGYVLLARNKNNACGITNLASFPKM
In short: (§2)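 Rat cathepsin K was recombinant, expressed in E. coli, and used at 0.2 µM final in 50 mM MES pH 5.5 with 2 mM EDTA, 4 mM DTT and 0.15% chondroitin sulfate. Conjugates or the standard substrate Cbz-Leu-Arg-AMC were at 100 µM and incubated at 37 °C. Aliquots were run by HPLC at UV 240 nm. Cleavage was calculated from the appearance of 4-aminobenzyl alcohol plus its DTT-trapped adduct.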

[10] = biological target: T1, cathepsin K; assay: Substrate activity at recombinant human cathepsin K expressed in Escherichia coli assessed as compound cleavage at 100 uM after 1 hr by HPLC analysis; type: ADME; conditions: read-out: Drug degradation; in short: as §1
[11] = Stability in rat plasma assessed as parent compound remaining at 100 uM measured after 4 hrs by HPLC analysis (reference value: 49 to 86%); type: ADME, cell-free; conditions: read-out: Stability
[12] = biological target: T2, cathepsin K; assay: Substrate activity at recombinant rat cathepsin K expressed in Escherichia coli assessed as compound cleavage at 100 uM after 2 hrs by HPLC analysis; type: ADME; conditions: read-out: Drug degradation; in short: as §2
[13] = biological target: T2, cathepsin K; assay: Substrate activity at recombinant rat cathepsin K expressed in Escherichia coli assessed as compound cleavage at 100 uM after 20 hrs by HPLC analysis; type: ADME; conditions: read-out: Drug degradation; in short: as §2
[14] = Stability in rat plasma assessed as parent compound remaining at 100 uM measured after 1 hr by HPLC analysis (reference value: 49 to 86%); type: ADME, cell-free; conditions: read-out: Stability
[15] = Solubility of the compound in phosphate buffer at 2 mg/ml; type: physicochemical
In short: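 Conjugate tested for dissolution at the dosing concentration of 2 mg/mL in PBS alone, then in PBS formulations containing surfactants (PEG400, Tween, Cremaphor). Solutions were judged by visual clarity (homogeneous versus cloudy).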

[16] = tested on: Bone; assay: Drug uptake in Sprague-Dawley rat bone at 1 mg/kg, iv after 6 hrs; type: ADME, organism-based, Bone element; conditions: in vivo
[17] = tested on: Bone; assay: Half life in iv dosed Sprague-Dawley rat bone administered as single dose using radiolabeled compound; type: ADME, organism-based, Bone element; conditions: in vivo
In short: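 Female Sprague Dawley rats, about 13 weeks old on receipt, got a single tail-vein bolus of 5.0 mg/kg conjugate. The dose held 8.90 µCi [3H] and 1.77 µCi [14C] label, in 10% poloxamer 188 brought to pH 8.0 with NaHCO3 and diluted 1:1 with PBS. Groups of 3 were killed at 6 h and 1, 7, 14 and 28 days. Femurs were oxidized and counted, with skeleton taken as 8% of body weight, and label loss from bone gave half-times.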

[18] = tested on: Plasma; assay: Drug metabolism in Sprague-Dawley rat plasma assessed as tritium label liberation in presence of bone powder; type: ADME, cell-free
In short: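 Tritiated conjugate was incubated in rat plasma at 37 °C. At fixed times up to 24 h the mixture was stirred with bovine bone powder to adsorb intact conjugate and any cleaved bisphosphonate. The supernatant was then scintillation counted as unbound, liberated tritium.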

[19] = tested on: Bone; assay: Drug uptake in Sprague-Dawley rat bone at 0.2 uci, iv administered as single dose using 14C-labeled compound after 4 hrs; type: ADME, organism-based, Bone element; conditions: in vivo

| remaining at 1 h, 100 µM [1] [%] | remaining at 2 h, 100 µM [2] [%] | metabolised at 2 h, 100 µM [4] [%] | remaining at 24 h, 100 µM [5] [%] | remaining at 24 h, 100 µM [6] [%] | remaining at 2 h, 100 µM [7] [%] | remaining at 4 h, 100 µM [8] [%] | metabolised at 1 h, 100 µM [9] [%] | metabolised at 1 h, 100 µM [10] [%] | remaining at 4 h, 100 µM [11] [%] | metabolised at 2 h, 100 µM [12] [%] | metabolised at 20 h, 100 µM [13] [%] | remaining at 1 h, 100 µM [14] [%] | Structure (SMILES) | also measured |
| --- | --- | --- | --- | --- | --- | --- | --- | --- | --- | --- | --- | --- | --- | --- |
| 97 | 78 | 75 | 59 | 70 | 95 | 86 | 73 | 66 | 64 | 80 | 95 | 78 | CC(C)C[C@H](NC(=O)OCc1ccccc1)C(=O)N[C@@H](CCCNC(=N)N)C(=O)Nc1ccc(COC(=O)NCCCC(O)(P(=O)(O)O)P(=O)(O)O)cc1 | metabolised at 3 h, 100 µM [3]: 79% |
|  |  |  |  |  |  |  |  |  |  |  |  |  | CCOC(=O)CCCCCCN1C(=O)CC[C@@H]1/C=C/[C@@H](OC(=O)Cc1ccc(COC(=O)N[C@@H](CC(C)C)C(=O)N[C@@H](CCCNC(=N)N)C(=O)Nc2ccc(COC(=O)NCCCC(O)(P(=O)(O)O)P(=O)(O)O)cc2)cc1)C(F)(F)c1ccccc1 | solubility [15]: Insoluble |
|  |  |  |  |  |  |  |  |  |  |  |  |  | CCCCC[C@@H](/C=C/[C@H]1[C@H](O)CC(=O)[C@@H]1C/C=C\CCCC(=O)O)OC(=O)CSCCCC(P(=O)(O)O)P(=O)(O)O | Drug uptake [16]: 3.5%; t1/2 [17]: 96 to 120 h; Drug metabolism [18]: 15% |
| 89 | 90 | 98 | 65 | 69 | 78 | 77 | 5 | 90 | 90 | 10 | 52 | 95 | N=C(N)NCCC[C@H](NC(=O)[C@@H]1CCCN1C(=O)OCc1ccccc1)C(=O)Nc1ccc(COC(=O)NCCCC(O)(P(=O)(O)O)P(=O)(O)O)cc1 |  |
|  |  |  |  |  |  |  |  |  |  |  |  |  | CCCCC[C@H](O)/C=C/[C@H]1[C@H](O)CC(=O)[C@@H]1C/C=C\CCCC(=O)NCCCC(O)(P(=O)(O)O)P(=O)(O)O | Drug uptake [19]: 15 %ID |
